Screening results from PubChem BioAssay.
This is a sample that favours compounds with a hit; in the whole collection about 2.4% have one here.
DNMT1 block – human DNMT1 methyltransferase inhibitors, primary screen, biochemical, molecular beacon, fluorescence, HinP1I cleavage, uHTS. DNA (cytosine-5)-methyltransferase 1 (Homo sapiens), P26358. inhibition (reported as % activation of signal), % at 10 µM. 360,000 compounds, 0.83% hits. AID 588458, 2011; in the data active = inhibition above about 50%
STEP inh – STEP phosphatase inhibitors, primary screen, biochemical, fluorescence intensity, uHTS | Tyrosine-protein phosphatase non-receptor type 5 (Homo sapiens), P54829 | recombinant STEP, OMFP fluorogenic substrate | inhibition, % at 20 µM | 360,000 compounds, 0.25% hits | AID 588621, 2011;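 active = inhibition at 20 µM, scaled per plate between control wells, above about 37%, limit read from the data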;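 also: 0% = DMSO with enzyme and substrate and 100% = substrate only without enzyme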
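Assay system: isolated STEP enzyme. Buffer or medium: pH 6.0 Bis-Tris with DTT and Tween 20. Also added: fluorogenic phosphatase substrate OMFP at 25 µM final. Dosing: 20 µM, 1% DMSO. Timing: 20 min reaction, room temperature, in the dark. Measured by: fluorescence intensity, excitation 480 nm, emission 540 nm. Evaluation: normalized % inhibition.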
SUMO1-SIM PPI – modulators of SUMO1 protein-protein interactions, primary screen, biochemical, uHTS; Small ubiquitin-related modifier 1 (Homo sapiens), P63165; inhibition, % at 20 µM; SUMO1 binding to a labelled peptide, TR-FRET, 1 h; 360,000 compounds, 0.33% hits; AID 602429, 2012; in the data active = inhibition above about 37%
Target sequence (P63165 whole entry, looked up): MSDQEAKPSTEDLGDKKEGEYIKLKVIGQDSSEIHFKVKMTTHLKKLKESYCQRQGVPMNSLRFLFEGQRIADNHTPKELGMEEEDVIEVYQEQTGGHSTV
LMPTP block – LMPTP phosphatase inhibitors, primary screen, biochemical, fluorescence intensity, uHTS; Low molecular weight phosphotyrosine protein phosphatase (Homo sapiens), P24666; recombinant LMPTP-A, OMFP fluorogenic substrate; inhibition, % at 20 µM; 360,000 compounds, 0.22% hits; AID 651560, 2012;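 active = compounds that cut the enzyme signal by at least half of the control window in the single-dose screen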;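 also: plate controls were DMSO wells with enzyme plus substrate for no effect and substrate without enzyme for full effect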
Target sequence (P24666 whole entry, looked up): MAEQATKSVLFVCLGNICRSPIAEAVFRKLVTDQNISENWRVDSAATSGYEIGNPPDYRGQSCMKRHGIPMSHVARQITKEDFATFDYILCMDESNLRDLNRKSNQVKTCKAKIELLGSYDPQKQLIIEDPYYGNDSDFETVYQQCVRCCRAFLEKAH
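Assay system: LMPTP-A, protein tyrosine phosphatase of low molecular weight / Medium: pH 6.0 Bis-Tris buffer with DTT and Triton X-100 / Schedule: 50 min enzyme reaction at room temperature, protected from light / Measured by: endpoint fluorescence intensity from OMFP dephosphorylation / Read-out basis: % inhibition relative to no-enzyme and uninhibited control wells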
NadD block – inhibitors of S. aureus NadD, primary screen, biochemical, colorimetric, uHTS | Nicotinate-nucleotide adenylyltransferase NadD (Staphylococcus aureus N315) | purified NadD enzyme, colorimetric absorbance read-out | inhibition, % at 20 µM | 360,000 compounds, 0.78% hits | AID 602399, 2012; in the data active = inhibition above about 26%
Scp1 inh – Scp-1 phosphatase inhibitors, primary screen, biochemical, colorimetric, uHTS | Carboxy-terminal domain RNA polymerase II polypeptide A small phosphatase 1 (Homo … | Recombinant Scp1, phosphopeptide, malachite green phosphate absorbance | inhibition, % at 20 µM | 340,000 compounds, 0.88% hits | AID 493091, 2011;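 active = inhibition above about 50% at 20 µM, limit read from the data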;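 also: plate controls were DMSO wells with enzyme for no effect and wells lacking enzyme for full effect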
Target sequence (Q9GZU7 76-261 limits assumed): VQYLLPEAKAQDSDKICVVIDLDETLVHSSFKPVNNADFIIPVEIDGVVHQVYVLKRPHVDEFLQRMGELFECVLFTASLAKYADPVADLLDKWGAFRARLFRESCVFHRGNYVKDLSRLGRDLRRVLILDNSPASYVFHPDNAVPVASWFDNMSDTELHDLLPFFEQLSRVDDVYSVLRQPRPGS
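System: SCP-1 catalytic domain; Reagent: Phospho 17-mer peptide substrate; Doses: one concentration, 20 µM, with 1.0% DMSO; Incubation: 45 min room-temperature reaction, 5 min colour, 30 min stabiliser; Signal: Phosphate-binding colour reagent, absorbance read at 630 nm.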
Scp1 confirm – Scp-1 phosphatase inhibitors, retest, confirmation, biochemical, colorimetric, single concentration; recombinant SCP-1 catalytic domain, phosphate release, malachite green absorbance; 2,500 compounds, 61% hits; inhibition, % at 20 µM; shares compounds with Scp1 inh;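 also: plate controls were DMSO with enzyme for no effect and buffer wells lacking enzyme for full effect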
Scp-1 MG ctr – colorimetric readout interference by compounds, confirmation, artefact control for Scp-1 inhibitor project, biochemical, single concentration. shares compounds with Scp1 inh. Colorimetric interference counterscreen, malachite green absorbance 630 nm. apparent inhibition (interference), % at 20 µM. 2,500 tested, under 10 active. AID 540313, 2011;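 also: compounds added after enzyme reaction finished so only phosphate colour detection is probed; plate controls were DMSO wells with completed Scp-1 reaction for no effect and substrate wells lacking enzyme for full effect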
Scp-1 Tm shift – Scp-1 binding by thermal shift, confirmation, orthogonal assay for Scp-1 inhibitor project, biophysical, differential scanning fluorimetry. AID 540329, 2011. Recombinant SCP1, Sypro Orange thermal shift Tm. thermal shift relative to vanadate control, % at 40 µM. 1,500 compounds, 25% hits. shares compounds with Scp1 inh;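 active = substances whose mean melting-temperature shift, as a percentage of the reference inhibitor's shift, reaches about 5.3%, limit read from the data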;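 also: 0% = Tm of DMSO wells and 100% = Tm with sodium orthovanadate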
DNMT1 confirm – DNMT1 methyltransferase inhibitor retest, confirmation, biochemical, molecular beacon, fluorescence, single concentration; shares compounds with DNMT1 block; AID 602385, 2012; inhibition, % at 10 µM; 2,300 compounds, 8% hits; DNMT1 molecular beacon HinP1I cleavage;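 active = average inhibition of at least 30% in the single-concentration confirmation test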
Beacon interf – shows spectral interference in the DNMT1 beacon assay; shares compounds with DNMT1 block; DNMT1 molecular beacon spectral interference counterscreen, fluorescence 485/520; activation (fluorescence interference), % at 10 µM; 2,300 compounds, 1% hits;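 active = activation of at least 30% at 10 µM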;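 also: DNMT1 catalytic domain with a HinP1I cleavage step and a FAM/dabcyl DNA beacon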
The depositor's hits bear a star; . = not tested or not shown.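 The calls were made as follows, unless noted: active = inhibition of at least 30% at 20 µM; inactive = the rest.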

SMILES	DNMT1 block	STEP inh	SUMO1-SIM PPI	LMPTP block	NadD block	Scp1 inh	Scp1 confirm	Scp-1 MG ctr	Scp-1 Tm shift	DNMT1 confirm	Beacon interf
CC(C)(CNCc1ccccc1)NS(=O)(=O)c1ccc(Cl)cc1	3.4	2.2	2.8	-1.1	-7.0	-7.7	.	.	.	.	.
CCN(CC)S(=O)(=O)c1cccc(-c2nnc(SCc3ncc(-c4ccccc4)o3)n2C)c1	7.3	1.5	2.1	0.4	1.6	3.4	.	.	.	.	.
NC(=O)c1ccc(NC(=O)COC(=O)/C=C/c2ccc(Br)o2)cc1	90.1*	23.9	62.2*	43.0	4.5	74.1*	68.5*	-4.6	-1.5	1.6	-0.2
O=C(CCc1n[nH]c(=O)[nH]c1=O)N/N=C/c1ccco1	51.1*	38.4	30.9	39.7	7.2	81.0*	56.0*	-7.1	-1.4	2.4	7.2
O=C(Nc1ccc2c(c1)OCO2)c1cc2ncc(Br)cn2n1	59.4*	11.6	8.7	36.5	26.8	57.4*	66.4*	-5.2	1.1	0.0	-2.1
C=CCN(c1ccccc1)S(=O)(=O)c1cccc(C(=O)Nc2ncccc2C)c1	-8.6	-2.8	-47.7	-9.1	1.4	-6.8	.	.	.	.	.
C=CCNc1nc(C(=O)OCC(=O)c2cccc(Br)c2)cs1	59.0*	4.2	2.4	8.9	22.6	56.8*	59.6*	-18.4	10.7*	22.3	-1.9
O=C1NCCN1CCNS(=O)(=O)c1ccc(F)cc1	2.1	1.7	0.7	-0.8	-7.5	-9.7	-19.4	-16.4	.	.	.
O=C1Nc2ccc(S(=O)(=O)NCc3ccco3)c3cccc1c23	63.1*	-6.8	11.4	2.8	-2.9	56.3*	69.7*	1.7	-3.1	0.8	78.2*
O=C(Nc1ccccc1)c1ccc2nc(-c3ccco3)c(-c3ccco3)nc2c1	83.2*	4.2	32.8	42.3	22.8	70.5*	14.9	-14.5	.	4.1	3.7
O=c1[nH]cnc2c1sc1nc(-c3ccccc3)c3c(c12)CCCC3	5.2	1.5	9.9	-0.6	0.2	-8.0	.	.	.	.	.
CCCOc1ccc(/C=c2\sc3nc(-c4ccco4)nn3c2=O)cc1OCC	73.0*	1.3	13.7	2.1	7.3	84.0*	9.1	-25.2	.	2.6	1.1
CC1=NOC(=O)/C1=C\c1ccc(-c2ccc(Cl)c(C(=O)O)c2)o1	82.0*	34.5	18.4	4.1	-3.4	66.9*	57.7*	-18.1	2.2	9.5	-0.5
COC(=O)C1=COC(OC2OC(CO)C(O)C(O)C2O)C2C1C=CC2(O)CO (stereo unspecified)	89.8*	13.7	19.5	5.7	2.3	58.2*	34.2*	-10.9	-6.4	2.6	-1.3
CC(C)(C)C(=O)c1c(N)[nH]c(C(=O)c2ccccc2)c1-c1ccc(Cl)cc1Cl	.	.	4.8	1.2	3.3	.	.	.	.	.	.
COc1ccccc1N1CCN(C(=O)CCNS(=O)(=O)c2ccc3c(c2)CCC(=O)N3)CC1	-2.4	1.9	0.4	-0.5	1.2	-4.0	.	.	.	.	.
COc1ccc(NC(=O)CSc2n[nH]c(-c3ccco3)n2)cc1	-1.9	-1.0	-2.7	-0.6	2.5	-3.4	.	.	.	.	.
CC(=O)Nc1cc(=O)c2cccnc2[nH]1	63.2*	10.3	31.4	64.2*	2.2	81.5*	61.1*	-4.9	1.7	16.2	6.8
O=C(CCOc1ccccc1)N1CCN(S(=O)(=O)c2ccccc2F)CC1	-2.6	2.3	-0.1	-2.4	-1.1	-6.8	.	.	.	.	.
COc1cc2c(cc1[N+](=O)[O-])-c1ccc([N+](=O)[O-])cc1C2	-12.4	3.3	-74.6	0.7	10.3	.	.	.	.	.	.
O=C(CSc1ccc(Cl)cc1)N1CCN(c2ccc([N+](=O)[O-])cc2Cl)CC1	-3.5	6.7	-12.2	6.7	-2.7	-11.3	.	.	.	.	.
C[C@H]1c2cccc(O)c2C(O)=C2C(=O)[C@]3(O)C(O)=C(C(N)=O)C(=O)[C@@H](N(C)C)C3[C@@H](O)C21 (stereo partly specified)	1.9	1.7	0.7	1.4	1.1	14.0	.	.	.	.	.
COc1cc(CC(=O)NC2CCCc3ccccc32)cc(OC)c1OC (stereo unspecified)	-3.6	2.4	2.8	-1.0	-4.2	-7.4	.	.	.	.	.
O=C(Nc1cccc(Cl)c1)c1cnn2cccnc12	-1.9	-3.6	1.2	0.6	0.4	-5.3	.	.	.	.	.
CCN(CC)CCOc1ccc(Br)cc1	13.6	3.4	-4.0	-1.0	-2.8	2.1	.	.	.	.	.
C#Cc1ccc([C@@H]2C=C(C(=O)O)O[C@H](OCC)[C@H]2CCCO)cc1	52.4*	11.9	30.5	-1.2	0.6	52.6*	47.2*	-17.2	-13.0	3.2	0.3
Cc1ccc(Cl)cc1N1CCN(C(=O)CSc2ccsc2[N+](=O)[O-])CC1	62.6*	1.5	-5.7	2.4	21.4	55.4*	68.1*	-4.9	8.1*	0.1	-0.9
Cc1ccc(/C=C/C(=O)NCc2ccccn2)o1	67.4*	-0.1	-1.5	0.6	7.9	72.5*	59.1*	-12.6	3.3	6.4	1.4
O=C(COC(=O)c1ccc(S(=O)(=O)NCc2ccco2)cc1)NCc1ccc(F)cc1	1.0	-2.8	2.3	0.6	2.7	4.1	.	.	.	.	.
